# Most compounds without a hit are left out; they make up all but 0.72% or so of the library.
# bIAP inhibitor = blocks bovine intestinal alkaline phosphatase activity; 190,000 tested, under 10 active; purified bovine IAP, CDP-star luminescence, 30 min; inhibition, % at 20 µM;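 active means over 50% inhibition of intestinal alkaline phosphatase at 20 µM in the single-dose screen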
#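 test system = bovine IAP enzyme | medium = DEA buffer 100 mM, pH 9.8, with MgCl2 1.0 mM, ZnCl2 0.02 mM | detection = luminescence | dosing = single compound dose of 20 µM, 2% DMSO final | incubation = 30 min reaction at room temperature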
# hIAP act = increases human intestinal alkaline phosphatase activity; activation factor at 10 µM; 330,000 compounds, 0.16% hits; P09923; purified human IAP, CDP-Star luminescence, 30 min; stronger effect = higher value; 1 = vehicle-only enzyme, 0 = enzyme-free background;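 active means activation factor of the enzyme at least 2-fold when tested at 20 µM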
# Target sequence (P09923 whole entry, looked up): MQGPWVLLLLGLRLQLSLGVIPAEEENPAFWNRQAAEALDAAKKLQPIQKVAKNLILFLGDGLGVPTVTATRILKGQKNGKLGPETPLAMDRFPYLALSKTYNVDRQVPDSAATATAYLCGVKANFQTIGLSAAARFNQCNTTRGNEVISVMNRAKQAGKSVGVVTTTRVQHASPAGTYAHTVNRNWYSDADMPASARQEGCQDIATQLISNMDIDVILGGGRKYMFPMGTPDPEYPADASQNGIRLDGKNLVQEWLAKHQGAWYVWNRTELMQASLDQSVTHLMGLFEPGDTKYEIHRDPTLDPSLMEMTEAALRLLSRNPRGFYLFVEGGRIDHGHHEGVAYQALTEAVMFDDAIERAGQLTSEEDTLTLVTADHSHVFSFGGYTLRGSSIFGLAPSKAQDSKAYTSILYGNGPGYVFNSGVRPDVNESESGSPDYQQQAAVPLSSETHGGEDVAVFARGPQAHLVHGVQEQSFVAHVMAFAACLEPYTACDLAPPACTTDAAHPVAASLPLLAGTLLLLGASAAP
# mIAP activ = mouse IAP activation | 330,000 compounds, 0.24% hits | muIAP, CDP-Star luminescence, 30 min; stronger effect = higher value; 1 = vehicle-only enzyme signal, 0 = enzyme-free wells | activation factor at 10 µM;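 active means activation factor of at least 2 at 20 µM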
#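 System: mouse IAP enzyme. Reagent: CDP-Star chemiluminescent phosphatase substrate. Benchmarks: DMSO wells, no-enzyme wells. Times: 30 min enzyme-substrate-compound incubation at room temperature. Detection: luminescence from enzymatic CDP-Star hydrolysis. Doses: test compounds delivered from DMSO solution.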
# bIAP activator = increases bovine intestinal alkaline phosphatase activity. purified bovine IAP, CDP-star luminescence, 30 min; stronger effect = higher value; fold of DMSO-control signal, blank-subtracted. activation factor at 20 µM. 200,000 compounds, 0.17% hits. AID 1016;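 active means activation factor of 2 or more at 20 µM, a signal rise over negative controls twice the positive control's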
# hIAP block = blocks human intestinal alkaline phosphatase | P09923 | purified IAP, CDP-Star luminescence, 30 min | inhibition, % at 10 µM | 330,000 compounds, 0.12% hits;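 active means inhibition reaching a set limit with compound at 10 µM in the primary screen, cut at about 35% in these data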;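 further: plate controls were DMSO wells with enzyme for no effect and no-enzyme buffer wells for full effect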
# mIAP block = mouse IAP inhibition; purified mouse IAP, CDP-Star luminescence, 30 min; inhibition, % at 10 µM; 330,000 compounds, 0.2% hits;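 active means inhibition of at least 40% at 10 µM in the primary screen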;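 further: plate controls were DMSO with enzyme for no effect and no enzyme wells for full effect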
# hIAP act conf = human IAP activation confirmation; shares compounds with hIAP act; purified IAP, CDP-Star luminescence, 30 min; stronger effect = lower value; activation (%Activity, negative = activation), % at 8.3 µM; 880 compounds, 10% hits; AID 434926;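 active means at least twofold enzyme activation in any of six single-dose repeats, which the averaged readout prints as negative percent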
# * marks the source's active call; other numbers are inactive results; / = not tested or not shown.
SMILES,bIAP inhibitor,hIAP act,mIAP activ,bIAP activator,hIAP block,mIAP block,hIAP act conf
COc1ccc(C2=CC(=O)CCC2)cc1,/,0.97,0.97,/,3,3,/
CCOc1ncccc1C(=O)OCC(=O)c1ccc(F)cc1,3,1,1,1,-1,-2,/
N#CC1=C(S)N(c2ccccc2)C(c2ccc(-c3ccc(Cl)c(Cl)c3)o2)NC1=O (centres undefined),/,0.78,0.83,/,22,17,/
COc1ccc(C2Nc3cc(OC)ccc3-n3cccc32)cc1 (centres undefined),/,1.1,0.94,/,-7,6,/
CN(Cc1ccccc1Br)C(=O)CSc1nnnn1C1CC1,/,1.1,0.94,/,-10,6,/
CC(NC(=O)c1cc2cc(F)ccc2[nH]1)c1ccccc1 (centres undefined),/,0.94,1.2,/,6,-21,/
Cc1cc(N(C)/N=C/c2ccccc2O)nc(-c2ccccc2O)n1,-23,2.3*,1.1,1.2,-130,-11,-37
COc1ccccc1NC(=O)CC(NCc1ccccc1)C(=O)O (centres undefined),-134,1,1,2.3*,-3,-2,/
CCCCNCCCCOc1ccccc1,22,2.1*,1,0.8,-110,-4,-70
COc1cc(/C=C2/CCC/C(=C\c3cc(O)c(OC)c(Cl)c3)C2=O)cc(Cl)c1O,/,0.6,0.64,0.4,40*,36,2
CC1CCN(Cc2nnnn2CCCC(=O)N(C)C(C)c2ccccn2)CC1 (centres undefined),/,1.3,1.1,/,-27,-11,/
Cc1noc(-c2ccccc2)c1NC(=O)Nc1ccccc1,/,0.99,1.5,/,1,-49,/
CCCn1c(N/N=C\C=C\c2ccccc2)nc2c1c(=O)[nH]c(=O)n2C,-44,2.2*,0.88,1.4,-123,12,2
COC(=O)[C@H](CC(C)C)N(Cc1ccccc1)S(=O)(=O)N(Cc1ccc(OC)cc1)[C@@H](CC(C)C)C(=O)OC,/,0.98,0.93,/,2,8,/
Cc1ccn2cc(-c3ccc(O)c(O)c3)nc2c1,/,0.6,0.6,/,40*,40,-69
Cn1c(=O)[nH]c(=O)c2c1nc(N1CCCCCC1)n2CCSc1nc2ccccc2o1,5,1,1.1,0.9,0,-11,/
O=C(NCC1CCCCC1)c1ccc(F)cc1Cl,/,0.55,1,/,45*,-4,27
COc1ccccc1/C=C/C=N/n1c(-c2n[nH]c3c2CCC3)n[nH]c1=S,/,2*,1,/,-104,-1,27
COc1cccc(NC(=O)COC(=O)CCn2c(C)csc2=O)c1,/,1.1,1,/,-13,0,/
O=C(CNC(=O)c1ccc(Br)o1)NCC(=O)OCc1ccccc1,/,1.2,1,/,-19,-4,/
CN1CCN(C(=O)c2ccc3c(c2)OCCO3)CC1,11,0.63,1,0.9,37*,0,8
COc1ccc(-n2nc3ccc(NS(C)(=O)=O)cc3n2)cc1Cl,6,0.62,1.1,0.9,38*,-9,1
C=CCNC(=O)CN1CCN(C(c2ccccc2)c2ccccc2)CC1,/,0.95,1.1,/,5,-7,/
CC(C)CCNC(=O)C1CCN(S(=O)(=O)c2ccc3c(c2)CC(C)N3C(=O)C2CC2)CC1 (centres undefined),/,0.92,1,/,8,-3,/
O=C(CC(=O)c1ccccc1)Nc1ccccc1,/,0.93,0.95,/,7,5,/
SMILES,bIAP inhibitor,hIAP act,mIAP activ,bIAP activator,hIAP block,mIAP block,hIAP act conf
CCN(CC)c1ccc(N=Nc2nn(C)c(C)c2[N+](=O)[O-])cc1,24,0.53,0.67,0.8,47*,33,35
CCCOc1ccc(-c2c(C(=O)N/N=C(\C)COc3ccccc3)nnn2-c2nonc2N)cc1,/,1.3,0.98,/,-27,2,/
Cc1ccc(S(=O)(=O)c2nc(-c3ccccc3F)oc2N2CC(C)OC(C)C2)cc1 (centres undefined),/,1,1,/,-4,0,/
Cc1ccc2nc(CCc3nc4ccc(C)cc4[nH]3)[nH]c2c1,/,2.3*,1.1,/,-133,-6,-5
Cc1cc(C)c2nc(-c3ccccn3)cc(C(=O)n3cccn3)c2c1,14,0.97,0.93,0.9,3,8,/
CCN(CC(=O)NC(c1ccccc1)c1ccccc1)Cc1nc2ccccc2c(=O)[nH]1,-142,2.1*,1.6,2.4*,-113,-65,-65
COc1ccc(CC(=O)NNC2=Nc3cccc4cccc2c34)cc1,/,2.2*,1.1,/,-119,-6,12
C=CCSC1=N/C(=C\c2ccc(C(=O)O)cc2)C(=O)S1,-17,0.88,0.84,1.2,12,16,/
Cc1[nH]nc(-c2ccc(O)cc2O)c1Oc1ccccc1,-16,2.1*,1.3,1.2,-107,-26,-17
N#C/C(=N\Nc1ccc([N+](=O)[O-])cc1)C(N)=S,/,0.65,0.66,/,35*,34,-9
COc1ccc(CCC(=O)Nc2nnc(C(F)(F)F)s2)cc1,/,1,0.85,/,0,15,/
O=C(/C=C/c1ccccc1O)c1ccco1,/,0.58,0.78,/,42*,22,-104*
COc1ccc(N(C(=O)c2ccn[nH]2)C(C(=O)NC2CCCC2)c2ccc(F)cc2)cc1 (centres undefined),/,2.5*,1.5,/,-148,-51,3
Cc1ccc(OCCC(=O)N(CCC(C)C)c2c(N)n(Cc3ccccc3)c(=O)[nH]c2=O)cc1,/,1.1,1,/,-8,-5,/
COc1ccc(C(=O)NCC(=O)NCC(c2ccco2)N(C)C)cc1OC (centres undefined),9,0.56,0.96,0.9,44*,4,6
COc1ccc(C(=O)NCCCNC(=O)c2cccnc2)cc1Br,/,1.2,1,/,-16,-2,/
Cc1cccc(NC(=O)C2CC(=O)n3cnnc3S2)c1 (centres undefined),-1,2.1*,0.91,1,-114,9,-12
Cc1ccccc1-c1cc2nc(C)c(Cl)c(=O)n2[nH]1,/,1,0.94,/,-2,6,/
COc1ccc(S(=O)(=O)N(C)C[C@H]2Oc3ccc(NC(=O)Nc4ccc5c(c4)OCO5)cc3CC(=O)N([C@@H](C)CO)C[C@@H]2C)cc1,/,1.2,1.4,/,-18,-44,/
Cn1c(CN2CCCCC2)nc2cc(NC(=O)c3ccccc3)ccc21,-4,0.89,1,1,11,-1,/
Fc1ccccc1NC(=S)NCc1ccc(Cl)cc1,/,1.1,1.5,/,-12,-51,/
CC(Oc1ccccc1Cl)C(=O)Nc1ccc(S(=O)(=O)N2CCCC2)cc1 (centres undefined),/,1,1.2,/,-4,-18,/

# Source: PubChem
